Our source for the Activation, inhibition and Activity values is ChEMBL document CHEMBL1135327, “Comparison of the prevention of aflatoxin b(1)-induced genotoxicity by quercetin and quercetin pentaacetate” (2002).

For experiment [1], the species on record is Rattus norvegicus. Put plainly: Influence (5 uM) on transacetylase catalyzed time dependent activation of NADPH cytochrome C reductase at pre-incubation time being 10 mins. The format is functional. Put shortly: (§1)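 Rat liver microsomes were preincubated at 37 °C with test compound (in DMSO) in 0.05 M phosphate buffer, pH 7.7. Aliquots were taken at 5, 10, 20 and 30 min into a cuvette with EDTA, cytochrome C and NADPH. NADPH–cytochrome C reductase activity was followed at 550 nm. Values are means of four observations.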

For experiment [2], the species on record is Rattus norvegicus. Put plainly: Influence (5 uM) on transacetylase catalyzed time dependent activation of NADPH cytochrome C reductase at pre-incubation time being 30 mins. It counts as functional. The method, boiled down: as §1
The species entered for experiment [3] is Rattus norvegicus. Nature of the experiment: Influence (5 uM) on transacetylase catalyzed time dependent activation of NADPH cytochrome C reductase at pre-incubation time being 5 mins. The format is functional. The method, boiled down:
as §1

The species named for experiment [4] is Rattus norvegicus. Put plainly: Influence (5 uM) on transacetylase catalyzed time dependent activation of NADPH cytochrome C reductase at pre-incubation time being 20 mins. It counts as functional. The method, boiled down: as §1
Experiment [5] can be described thus: The compound was evaluated for in Vitro binding of AFB1 to DNA in rat liver microsomes; Pre-incubation time being 10 mins. Conditions: Microsome.
Experiment [6] can be described thus: The compound was evaluated for in Vitro binding of AFB1 to DNA in rat liver microsomes; Pre-incubation time being 30 mins. Conditions: Microsome.
Experiment [7] can be described thus: The compound was evaluated for in Vitro binding of AFB1 to DNA in rat liver microsomes; Pre-incubation time being 20 mins. As to conditions: Microsome.
Experiment [8] is filed under the species Rattus norvegicus. Nature of the experiment: Effect of compound on AFB1-induced micronuclei formation in rat bone marrow cells (Activity: Micronucleated cells/1000 cells). It counts as functional.
The species named for experiment [9] is Rattus norvegicus. Put plainly: Effect of compound on AFB1-induced micronuclei formation in rat bone marrow cells in the presence of AFB1 (Activity: Micronucleated cells/1000 cells). It counts as functional.
The species named for experiment [10] is Rattus norvegicus. Put plainly: Influence (2 uM) on transacetylase catalyzed time dependent activation of NADPH cytochrome C reductase at pre-incubation time being 5 mins. It counts as functional. The method, boiled down:
as §1

Experiment [11] is filed under the species Rattus norvegicus. Nature of the experiment: Influence (2 uM) on transacetylase catalyzed time dependent activation of NADPH cytochrome C reductase at pre-incubation time being 10 mins. It counts as functional. Put shortly:
as §1

The species named for experiment [12] is Rattus norvegicus. Nature of the experiment: Influence (2 uM) on transacetylase catalyzed time dependent activation of NADPH cytochrome C reductase at pre-incubation time being 20 mins. It counts as functional. The method, boiled down:
as §1

Experiment [13] is filed under the species Rattus norvegicus. Nature of the experiment: Influence (2 uM) on transacetylase catalyzed time dependent activation of NADPH cytochrome C reductase at pre-incubation time being 30 mins. It counts as functional. Put shortly: as §1

`Cc1cc(=O)oc2c(O)c(O)ccc12` [4-METHYLDAPHNETIN]: the Activation came to 2.5% in the experiment filed under Rattus norvegicus [1], 3.5% in the experiment listed under Rattus norvegicus [2], 2.8% in the experiment listed under Rattus norvegicus [3] and 3.1% in the experiment listed under Rattus norvegicus [4]. Also, the inhibition in [5] amounted to 8.5%; in [6], 8.9%; in experiment [7], 8.2%.

Turning to `O=c1c(O)c(-c2ccc(O)c(O)c2)oc2cc(O)cc(O)c12` [QUERCETIN], the Activation is 3.3% in the experiment filed under Rattus norvegicus [1], 5.7% in the experiment filed under Rattus norvegicus [2], 3.7% in the experiment listed under Rattus norvegicus [3] and 5.4% in the experiment filed under Rattus norvegicus [4]. Further, the results for the Activity in the experiment filed under Rattus norvegicus [8] and in the experiment filed under Rattus norvegicus [9] were 2 and 6, respectively. In addition, the inhibition was 5.7% in experiment [5], 6.2% in experiment [6] and 5.2% in experiment [7].

On to `CC(=O)Oc1cc(OC(C)=O)c2c(=O)c(OC(C)=O)c(-c3ccc(OC(C)=O)c(OC(C)=O)c3)oc2c1`, for which the Activation in the experiment filed under Rattus norvegicus [1] was found to be 13.3%; in the experiment listed under Rattus norvegicus [2], 37%; in the experiment listed under Rattus norvegicus [3] it was 7.1%; in the experiment filed under Rattus norvegicus [4], 25%. Also, the Activity in the experiment filed under Rattus norvegicus [8] was determined as 2.25; in the experiment filed under Rattus norvegicus [9] it was 4.75. Also, the inhibition in experiment [5] was determined as 6.7%; in [6] it was 18%; in [7], 12.8%.

Turning to `CC(=O)Oc1ccc2c(C)cc(=O)oc2c1OC(C)=O`, the Activation was 10.2% in the experiment listed under Rattus norvegicus [10], 18.9% in the experiment listed under Rattus norvegicus [11], 39.9% in the experiment filed under Rattus norvegicus [12] and 57.6% in the experiment filed under Rattus norvegicus [13]. Further, the Activity in the experiment listed under Rattus norvegicus [8] is given as 2.25; in the experiment filed under Rattus norvegicus [9], 3.75. Besides, the results for the inhibition in experiment [5], in experiment [6] and in experiment [7] were 19%, 56.8% and 37.5%, respectively.
